Data on 11 compounds can be found in ChEMBL document CHEMBL1150169, “Fatty acid synthase inhibitors from plants: isolation, structure elucidation, and SAR studies” (J Nat Prod, 2002).

In assay [1] the test system is Cryptococcus neoformans. Put plainly: Antifungal activity against Cryptococcus neoformans ATCC 90113. It is filed as functional, organism-based.
In assay [2] the test system is Candida albicans. The assay can be described thus: Antifungal activity against Candida albicans ATCC 90028. The format is functional, organism-based.
The nature of assay [3]: Inhibition of Saccharomyces cerevisiae fatty acid synthase. In a few lines: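 Yeast FAS semipurified by 50% ammonium sulfate precipitation of lysate (pH 6.6 phosphate, EDTA, DTT, protease inhibitors), dialyzed, and diluted to 250 mOD/min/mL. Samples preincubated with enzyme 30 min at room temperature, then mixed 1:1 with mix of 1 mM malonyl CoA and NADPH, 40 µM acetyl CoA, and 2 mM DTT. A340 read kinetically; rate over initial 2 min. IC50 from dose-response curves.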

Molecules are shown by their SMILES. Values after ≈ are worked out from the molar mass of the structure shown.

A word on the IC50: it is the concentration at which inhibition is half-maximal. `O=c1cc(-c2ccc(O)c(O)c2)oc2cc(O)cc(O)c12` [LUTEOLIN]: the values for the IC50 in assay [1], in assay [2] and in assay [3] were > 50 µg/mL, > 50 µg/mL and 9 µg/mL (≈ 31.4 µM), respectively.
For the compound `C=C(C)[C@@H]1CC[C@]2(C(=O)O)CC[C@]3(C)[C@H](CC[C@@H]4[C@@]5(C)CC[C@H](O)C(C)(C)[C@@H]5CC[C@]43C)[C@@H]12` [BETULINIC ACID], the IC50 in assay [1], in assay [2] and in assay [3] was > 50 µg/mL each time.
As to `O=C(O)C[C@@H]1C(=O)O[C@H]2[C@@H]3OC(=O)c4cc(O)c(O)c(O)c4-c4c(cc(O)c(O)c4O)C(=O)OC[C@H]2O[C@@H](OC(=O)c2cc(O)c(O)c(O)c2)[C@@H]3OC(=O)c2cc(O)c(O)c3c2[C@H]1[C@H](O)C(=O)O3` [CHEBULAGIC ACID], the IC50 in assay [1], in assay [2] and in assay [3] was > 50 µg/mL throughout.
Consider `O=C(O)C[C@H]1C(=O)O[C@H]2[C@H](OC(=O)c3cc(O)c(O)c(O)c3)[C@@H](OC(=O)c3cc(O)c(O)c4c3[C@H]1[C@H](O)C(=O)O4)[C@H](OC(=O)c1cc(O)c(O)c(O)c1)O[C@@H]2COC(=O)c1cc(O)c(O)c(O)c1` [CHEBULINIC ACID], for which the IC50 in assay [1], in assay [2] and in assay [3] was > 50 µg/mL each time.
As to `O=C1c2c(O)cc(O)c(C3C(=O)c4c(O)cc(O)cc4OC3c3ccc(O)cc3)c2OC(c2ccc(O)c(O)c2)C1O` (stereo not drawn), the IC50 in assay [1] was > 50 µg/mL; in assay [2], > 50 µg/mL; in assay [3], 23 µg/mL (≈ 40 µM).
As for `O=c1cc(-c2ccc(O)c(-c3c(O)cc(O)c4c(=O)cc(-c5ccc(O)cc5)oc34)c2)oc2cc(O)cc(O)c12` [AMENTOFLAVONE], the IC50 in assay [1] was > 50 µg/mL; in assay [2] it was > 50 µg/mL; in assay [3] it was 7 µg/mL (≈ 13 µM).
As to `COc1ccc(-c2coc3cc(O)c(O)cc3c2=O)cc1` [FORMONETIN], the IC50 in assay [1] was > 50 µg/mL; in assay [2], > 50 µg/mL; in assay [3] it was 50 µg/mL (≈ 176 µM).
`O=C1c2c(O)cc(O)cc2OC(c2ccc(O)cc2)C1c1c(O)cc(O)c2c(=O)cc(-c3ccc(O)c(O)c3)oc12` (stereo not drawn): the IC50 in assay [1] is > 50 µg/mL; in assay [2], > 50 µg/mL; in assay [3], 30 µg/mL (≈ 53.9 µM).
Regarding `COc1cc(O)c(C(=O)CCc2ccccc2)c(O)c1`, the IC50 in assay [1], in assay [2] and in assay [3] was > 50 µg/mL throughout.
As for `O=c1c(O)c(-c2cc(O)c(O)c(O)c2)oc2cc(O)cc(O)c12` [MYRICETIN], the IC50 in assay [1] was > 50 µg/mL; in assay [2] it was > 50 µg/mL; in assay [3], 15 µg/mL (≈ 47.1 µM).
For the compound `COc1ccc(-c2cc(=O)c3c(O)cc(O)cc3o2)cc1-c1c(OC)cc(O)c2c(=O)cc(-c3ccc(O)cc3)oc12`, the IC50 was > 50 µg/mL in assay [1], > 50 µg/mL in assay [2] and 49 µg/mL (≈ 86.5 µM) in assay [3].
